Measured values collected from several papers.
Compare with care: the assays were run in different laboratories.
Target: Serine/threonine-protein kinase Nek1 (NEK1, Homo sapiens, UniProt Q96PY6)
Sequence (Q96PY6 1-1258, as in one of the studies): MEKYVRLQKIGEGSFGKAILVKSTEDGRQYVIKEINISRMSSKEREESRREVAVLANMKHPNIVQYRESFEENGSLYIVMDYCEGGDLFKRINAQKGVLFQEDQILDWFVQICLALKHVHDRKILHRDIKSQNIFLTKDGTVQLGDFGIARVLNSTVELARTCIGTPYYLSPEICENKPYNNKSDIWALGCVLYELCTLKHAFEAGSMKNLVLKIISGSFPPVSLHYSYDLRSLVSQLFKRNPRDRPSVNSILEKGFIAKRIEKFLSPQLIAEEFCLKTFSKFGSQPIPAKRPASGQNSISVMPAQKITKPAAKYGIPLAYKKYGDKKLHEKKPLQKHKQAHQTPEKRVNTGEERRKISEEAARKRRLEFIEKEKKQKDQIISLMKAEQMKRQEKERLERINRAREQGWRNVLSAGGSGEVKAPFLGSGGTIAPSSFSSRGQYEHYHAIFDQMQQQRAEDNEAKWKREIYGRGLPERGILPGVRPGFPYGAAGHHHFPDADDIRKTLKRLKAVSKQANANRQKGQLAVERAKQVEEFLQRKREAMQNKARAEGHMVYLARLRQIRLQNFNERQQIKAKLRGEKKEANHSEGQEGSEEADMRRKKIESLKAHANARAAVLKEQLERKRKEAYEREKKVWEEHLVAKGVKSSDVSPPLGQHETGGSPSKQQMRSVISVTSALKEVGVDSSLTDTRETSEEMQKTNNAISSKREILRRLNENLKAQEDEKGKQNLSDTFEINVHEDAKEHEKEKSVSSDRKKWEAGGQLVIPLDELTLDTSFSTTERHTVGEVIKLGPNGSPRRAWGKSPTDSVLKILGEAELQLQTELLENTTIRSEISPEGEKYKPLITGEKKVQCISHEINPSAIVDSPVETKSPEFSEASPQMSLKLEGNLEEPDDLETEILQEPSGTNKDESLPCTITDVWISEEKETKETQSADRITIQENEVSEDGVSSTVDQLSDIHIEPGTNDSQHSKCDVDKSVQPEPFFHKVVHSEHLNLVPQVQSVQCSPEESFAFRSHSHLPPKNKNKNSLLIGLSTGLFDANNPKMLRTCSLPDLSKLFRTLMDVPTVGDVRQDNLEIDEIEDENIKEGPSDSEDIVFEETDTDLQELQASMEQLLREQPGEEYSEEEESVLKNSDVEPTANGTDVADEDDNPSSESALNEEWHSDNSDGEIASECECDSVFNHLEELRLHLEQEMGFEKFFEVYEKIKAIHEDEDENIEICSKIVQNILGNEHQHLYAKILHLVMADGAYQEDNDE

N#CCCc1ccc2c(c1)-c1[nH]c3ccc([N+](=O)[O-])cc3c1CC(=O)N2  remaining signal (cell-free assay; 0.5 µM): 132%
COc1cccc2c(NCc3ccccc3)nc(-n3c(N)nc4ccccc43)nc12  inhibition (target engagement in cells, inhibitor, chemoproteomics; 20 mM): -13%
C[C@@H](c1cccc(C#N)c1)n1cc(Cl)cc(C(N)=O)c1=N  remaining binding (cell-free assay, competition with immobilised ligand; 1 µM): 100%
Cc1sc(C(=O)NC2COC2)cc1-n1cc(NC(=O)Nc2c(F)cccc2Cl)cn1  remaining activity (enzyme activity, inhibitor; 10 µM): 90.4%
Cn1cnc(Br)c1C1=CN(c2ncnc3[nH]cnc23)CCS1  inhibition (enzyme activity, inhibitor, radiometric; 50 nM): 33.1%
C[C@@H]1CN(c2cc(-c3nn(C)c4ccc(OC5(C)CC5)cc34)ncn2)C[C@H](C)O1  remaining binding (cell-free assay, competition with immobilised ligand; 1 µM): 83%
CNc1cc(Oc2cc(C(=O)Nc3cc(N4CCN(C)CC4)cc(C(F)(F)F)c3)ccc2C)ncn1  inhibition (target engagement in cells, inhibitor, chemoproteomics; Huh-7; 1 µM): -12.5%
CC(C)(C)c1nc(-c2cccc(NS(=O)(=O)c3c(F)cccc3F)c2F)c(-c2ccnc(N)n2)s1  remaining activity (enzyme activity, inhibitor, radiometric; 1 µM): 63%
Cc1ccc(Nc2nccc(N(C)c3ccc4c(C)n(C)nc4c3)n2)cc1S(N)(=O)=O  remaining activity (enzyme activity, inhibitor; 0.5 µM): 105%
COc1cc2ncnc(Nc3ccc(Oc4ccccc4)cc3C)c2cc1OC  inhibition (enzyme activity, inhibitor; 1 µM): -2%
CO[C@@H](C)c1c(Nc2ccc([C@@H](N(C)C(=O)C3CCS(=O)(=O)CC3)C(F)(F)F)cc2)cnc2cc(Cl)nn12  remaining binding (cell-free assay, competition with immobilised ligand; 1 µM): 100%
CC(C)(O)[C@H]1CC[C@H](Nc2ccc3ncc(-c4cccc(C(F)(F)F)c4)n3n2)CC1  remaining activity (enzyme activity, inhibitor; 1 µM): 48.3%
O=C(Nc1cnc(Oc2ccc(F)cc2)nc1)N1CCc2ncccc2[C@@H]1c1ccc(F)cc1  remaining binding (cell-free assay, competition with immobilised ligand; 1 µM): 84%
C[S+]([O-])c1ccc(-c2nc(-c3ccncc3)c(-c3ccc(F)cc3)[nH]2)cc1 (stereo not shown)  remaining signal (cell-free assay; 0.5 µM): 94.7%
CNC(=O)c1ccc(Nc2ncc(C(F)(F)F)c(NCc3nccnc3N(C)S(C)(=O)=O)n2)cc1  remaining binding (cell-free assay, competition with immobilised ligand; 0.1 µM): 75%
CCCS(=O)(=O)Nc1ccc(F)c(C(=O)c2c[nH]c3ncc(-c4ccc(Cl)cc4)cc23)c1F  inhibition (enzyme activity, inhibitor; 1 µM): < 20%
c1cnn2ncc(-c3ccnc(N4CCC45COC5)n3)c2c1  remaining binding (binding; 1 µM): 100%
Cc1c(NC(=O)c2cc(C(N)=O)nc3cc(F)ccc23)c(C(F)(F)F)nn1Cc1ccc(C(C)(C)C)cc1  remaining binding (cell-free assay, competition with immobilised ligand; 1 µM): 97%
CCN1CCN(Cc2ccc(NC(=O)c3ccc(C)c(/C=C/c4cnc5[nH]ccc5c4OC)c3)cc2C(F)(F)F)CC1  inhibition (target engagement in cells, inhibitor, chemoproteomics; A-375; 5 µM): -11.6%
CS(=O)(=O)c1cc(C2(NC(=O)c3cncc4c3cnn4-c3ccc(F)cc3)CC2)ccn1  remaining binding (cell-free assay, competition with immobilised ligand; 1 µM): 45%
CCCCNc1ncc2c(-c3ccc(F)cc3)nn(C[C@H]3CC[C@H](N)CC3)c2n1  inhibition (target engagement in cells, inhibitor, chemoproteomics; 20 mM): -3.7%
Cc1ccc(C(=O)Nc2ccc(CN3CCN(C)CC3)c(C(F)(F)F)c2)cc1C#Cc1cnc2cccnn12  remaining activity (enzyme activity, inhibitor; 23.5 nM): 98%
